# In PubChem BioAssay:
# Active and inactive are the calls of the source.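 How the source made its calls: active means growth inhibition above 25% in both replicates, a cutoff set 3 SD above the mean; inconclusive means above 25% in only one replicate; inactive means the rest.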
# Experiment: OD615 S. cerevisiae growth inhibition, permissive medium, pilot counter-assay, permissive growth control for S. cerevisiae lifespan shortening project (AID 705)
# Settings: OD615, 24 h, at 10 µM, stronger effect = higher value
# Outline: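 System: Engineered DeaD yeast | Buffer or medium: SC raffinose/galactose permissive medium | Doses: 10 µM single dose, 0.25% DMSO | Times: 24 h exposure, 30 °C | Measured by: OD615 turbidity read | Read-out: Yeast growth inhibition indicated by reduced 24 h OD615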
row,SMILES,growth inhibition
1,O=C(CSc1ccccn1)c1ccc(F)cc1,10.7% (inactive)
2,O=C(CCn1c(=O)oc2ccccc21)NCc1ccc2c(c1)OCO2,-11.4% (inactive)
3,COc1ccc(-n2c(=O)c3ccccc3n(CC(=O)NC3CCCC3)c2=O)c(OC)c1,-4.38% (inactive)
4,O=C(Nc1ccc(F)cc1)C1CCCN(S(=O)(=O)c2cccc3cccnc23)C1 (stereo not given),-10.2% (inactive)
5,COc1ccc(CCNC(=O)CCn2c(=O)oc3ccccc32)cc1OC,-6.99% (inactive)
6,O=C(CCS(=O)(=O)c1cccc2nonc12)NCCc1ccccc1Cl,-1.5% (inactive)
7,Cc1ccc(S(=O)(=O)N(CC(=O)N2CCCC2)C2CCCCC2)cc1,-1.14% (inactive)
8,Cc1ccc(N2C(=O)C(Cl)=C(NCCO)C2=O)c(C)c1,-4.71% (inactive)
9,Cc1cccn2cc(-c3ccc(F)cc3)nc12,1.97% (inactive)
10,CSc1nc2ccc(NS(=O)(=O)c3ccc4c(c3)OCCO4)cc2s1,0.175% (inactive)
11,Cc1cc(Nc2ccc3c(c2)OCCO3)n2nc(C)nc2n1,-5.2% (inactive)
12,O=C(COc1ccc(S(=O)(=O)NC2CCCCC2)cc1)Nc1ccc2c(c1)OCCO2,-2.47% (inactive)
13,COc1ccc(OC)c2c1sc(=NC(=O)CN1C(=O)CCC1=O)n2C,-3.75% (inactive)
14,Cc1occc1C(=O)Nc1nnc(-c2ccncc2)s1,4.81% (inactive)
15,Cc1nnc(SCC(=O)Nc2ccc3c(c2)OCO3)o1,-0.465% (inactive)
16,O=C(CSC1=NS(=O)(=O)c2ccccc21)Nc1ccccc1,56.7% (active)
17,CCOC(=O)Cc1csc(NC(=O)COc2ccc(N(C)S(=O)(=O)c3cccs3)cc2)n1,-7.54% (inactive)
18,Cn1cc(SCC(=O)N2CCN(c3ccccc3)CC2)c2ccccc21,-0.395% (inactive)
19,COc1ccc(C(=O)Nc2ccc(Cl)cc2C(=O)NCc2ccco2)cc1OC,-0.55% (inactive)
20,Cc1cccc(N=C(N2CCOCC2)P(=O)(N2CCOCC2)N2CCOCC2)c1,-24.7% (inactive)

row,SMILES,growth inhibition
1,COc1cccc(-n2c(Cc3cc(=O)[nH]c(=O)[nH]3)nnc2SCC(=O)Nc2ccccc2)c1,-5.92% (inactive)
2,Cc1ccc(C)c(SCC(=O)OCC(=O)Nc2ccc(S(=O)(=O)N3CCOCC3)cc2)c1,-20.4% (inactive)
3,CC(C)n1c(NCc2cc(Cl)ccc2O)nc2ccccc21,-3.83% (inactive)
4,c1ccc2c(c1)CCN(c1nc3ccccc3n3cnnc13)C2,-1.93% (inactive)
5,CC1CCN(S(=O)(=O)c2ccc(NC(=O)c3cccs3)cc2)CC1,-0.77% (inactive)
6,CCCCOc1ccc(C2(C)CC(=O)NC2=O)cc1 (stereo not given),19.7% (inactive)
7,COc1ccc(C2C(C(=O)Nc3cccnc3)=C(C)Nc3nc(-c4ccco4)nn32)cc1 (stereo not given),4.86% (inactive)
8,CN(CCNC(=O)C1CC(=O)N(C2CCCC2)C1)Cc1ccccc1 (stereo not given),-2.86% (inactive)
9,O=C(NCCCN1CCCC1=O)c1ccccc1NS(=O)(=O)c1ccc(F)cc1,-7.5% (inactive)
10,CCOC(=O)c1sc2nc3n(c(=O)c2c1C)CCCCC3,-4.76% (inactive)
11,CS(=O)(=O)N(CC(=O)NCc1ccco1)c1ccc(Cl)c(C(F)(F)F)c1,-19% (inactive)
12,CC(NS(=O)(=O)c1ccc(Br)cc1)C(c1cccs1)N1CCN(C)CC1 (stereo not given),-5.18% (inactive)
13,CCOC(=O)C1Cn2c(nc3c(c2=O)C(C)(CC)Cc2ccccc2-3)S1 (stereo not given),-4.55% (inactive)
14,COc1cccc(N2CCN(c3ncnc4c3cnn4-c3ccc(C)cc3C)CC2)c1,4.2% (inactive)
15,COc1ccc(N2CSC3=C(C#N)C(c4ccc(OC)c(OC)c4)CC(=O)N3C2)c(OC)c1 (stereo not given),18.8% (inactive)
16,COc1ccc(-n2cnnc2)cc1,-1.44% (inactive)
17,COc1ccc(OCc2nnc3n2N=C(c2ccc(OC)cc2)CS3)cc1,7.92% (inactive)
18,O=C(Nn1nnnc1Nc1ccccc1)C12CC3CC(CC(C3)C1)C2,-3.62% (inactive)
19,Cc1ccc(CCNC(=O)CS(=O)Cc2nc(-c3cccc(C)c3)oc2C)cc1 (stereo not given),-4.94% (inactive)
20,COCCCNC(=O)Cn1ncc2ccsc2c1=O,-4.86% (inactive)
